Source: PubChem (several laboratories)
Rows were chosen to be rich in hits. Some 6.4% of all compounds tested hit in one or more screens of this group.
PLK1 inh: human PLK1 kinase inhibitors, primary screen, biochemical, TR-FRET. recombinant PLK1 kinase, TR-FRET peptide phosphorylation. inhibition, % at 10 µM. 0.53% of 97,000 active. AID 619, 2007;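 active = inhibition of 50% or more in the single-concentration screen; inactive = inhibition below 50%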;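 also: 0% = DMSO max control and 100% = H-89 dihydrochloride min control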
PostGolgi yeast: phenotypic screen on post-Golgi transport, primary screen; post-Golgi transport phenotypic cell assay; inhibition, % at 10 µM; 0.9% of 98,000 active; AID 739, 2007;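 also: yeast cells grown in 1536-well plates; yeast grown about 18 h at 30C before absorbance read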
PostGolgi ctrl: growth inhibition of yeast control strain, primary screen, counter-screen for post-Golgi transport modulator project; efflux-deficient yeast background strain, growth absorbance A615, 16 h; inhibition, % at 10 µM; 5% of 98,000 active
Rev-RRE block: HIV-1 Rev-RRE binding inhibitors, primary screen, biochemical, FRET, protein-RNA interaction; inhibition, % at 8 µM; P05866; Rev peptide-RRE RNA binding; 0.79% of 97,000 active;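 active = inhibition above the screen-wide mean plus 3 SD, cut at about 35% in these data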;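 also: 0% = median DMSO wells and 100% = median Neomycin B control wells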
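Assay system: Labelled RRE RNA duplex and labelled Rev peptide | Times: 5 min preincubation and 15 min binding, 25 °C | Detection: FRET, ex 480 nm, em 540 and 671 nm | Evaluation: % inhibition of FRET ratio versus controls | Benchmarks: DMSO wells as 0% and neomycin B wells as 100% inhibition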
EphB4 antag: EphB4-ephrin-B2 interaction antagonists, primary screen, biochemical, TNYL-RAW peptide probe, fluorescence polarization | EphB4 LBD / TNYL-RAW-Alexa532 peptide | Ephrin type-B receptor 4 (Homo sapiens), P54760 | inhibition, % at 7 µM | 0.15% of 97,000 active;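 active = inhibition above the screen-wide mean inhibition plus 3 SD, cut at about 15% in these data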;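 also: 0% = DMSO wells and 100% = excess unlabeled TNYL-RAW peptide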
Target sequence (P54760 whole entry, looked up, the tested form may be a part): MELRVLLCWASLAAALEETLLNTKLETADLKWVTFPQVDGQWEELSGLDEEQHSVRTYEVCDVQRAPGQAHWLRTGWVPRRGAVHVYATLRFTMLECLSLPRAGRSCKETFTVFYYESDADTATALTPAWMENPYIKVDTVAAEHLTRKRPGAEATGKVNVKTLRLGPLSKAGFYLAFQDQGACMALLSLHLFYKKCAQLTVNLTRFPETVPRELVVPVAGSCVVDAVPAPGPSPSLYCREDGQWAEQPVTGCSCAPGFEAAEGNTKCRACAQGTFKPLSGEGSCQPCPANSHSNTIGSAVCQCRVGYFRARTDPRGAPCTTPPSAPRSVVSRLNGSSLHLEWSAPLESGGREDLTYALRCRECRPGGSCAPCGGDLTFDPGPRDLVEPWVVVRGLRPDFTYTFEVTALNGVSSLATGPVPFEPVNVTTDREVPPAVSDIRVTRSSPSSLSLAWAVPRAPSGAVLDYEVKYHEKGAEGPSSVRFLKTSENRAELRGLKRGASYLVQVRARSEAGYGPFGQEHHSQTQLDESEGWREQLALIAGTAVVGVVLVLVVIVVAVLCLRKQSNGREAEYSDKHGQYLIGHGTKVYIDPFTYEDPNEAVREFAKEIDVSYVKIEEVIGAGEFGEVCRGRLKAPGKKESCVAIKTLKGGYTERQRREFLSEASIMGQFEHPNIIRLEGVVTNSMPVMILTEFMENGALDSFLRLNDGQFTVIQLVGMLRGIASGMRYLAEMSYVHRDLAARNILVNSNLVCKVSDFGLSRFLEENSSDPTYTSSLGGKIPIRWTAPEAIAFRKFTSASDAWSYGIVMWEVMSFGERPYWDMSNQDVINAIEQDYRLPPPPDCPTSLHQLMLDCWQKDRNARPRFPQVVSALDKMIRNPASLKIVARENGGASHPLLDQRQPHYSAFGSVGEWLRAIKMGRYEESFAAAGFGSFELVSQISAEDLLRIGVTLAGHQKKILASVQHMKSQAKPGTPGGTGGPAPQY
PLK1 PBD inh: Plk1 polo box domain binding inhibitors, primary screen, biochemical, fluorescence polarization; inhibition, %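 (tested at about 20 µM)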; 0.13% of 97,000 active; Serine/threonine-protein kinase PLK1 (Homo sapiens), P53350; Plk1 PBD phosphopeptide binding; in the data active = inhibition above about 34%, passing the limit was not always enough
Active calls of the source: *; x = no result given; [ ] = another dose, or the depositor's remark. Rule as the data show it, unless noted: active = inhibition above about 30%; inactive = the rest.

SMILES	PLK1 inh	PostGolgi yeast	PostGolgi ctrl	Rev-RRE block	EphB4 antag	PLK1 PBD inh
COc1ccc(CCn2c(=S)[nH]c3cc(C(=O)NCc4ccco4)ccc3c2=O)cc1OC	-12	1	2	2	7	-11
CC(=O)c1c(C)nc2ccccn12	x	11	8	x	x	x
COc1ccc2c(c1)C1NC(=S)NC(C)(O2)C1C(=O)Nc1ccccc1C (centres undefined)	-5	2	1	0	-4	-10
CCc1ccc2[nH]c(=O)c(CN(Cc3ccc4c(c3)OCO4)Cc3nnnn3C3CCCC3)cc2c1	-8	-2	15	-1	4	-7
c1ccc(-n2nnnc2Oc2ccc(-c3nnco3)cc2)cc1	-9	0	42*	-1	0	-14
CC(C)C(c1nnnn1C1CCCC1)N1CCCCC1 (centres undefined)	-8	2	6	11	3	18
O=C(COCC(=O)Nc1cccc(C(F)(F)F)c1)Nc1cccc(C(F)(F)F)c1	-11	3	43*	22	8	11
Cc1ccc(N(C)C(=O)N2CCN(S(=O)(=O)c3ccc4ccccc4c3)CC2)cc1	6	-1	25	-5	6	0
C=CCn1c(-c2c[nH]c3ccccc23)n[nH]c1=S	-12	-4	4	-1	-10	-1
CC(=O)Nc1ccccc1NS(=O)(=O)c1ccc(Cl)cc1	-4	36*	5	8	6	22
CCCSc1nnc(-c2c[nH]c3ccccc23)n1C	64*	-8	23	6	6	4
O=C(O)C1CCCCC1C(=O)Nc1ccccc1F (centres undefined)	25	-12	42*	9	-4	-3
O=C(CNS(=O)(=O)c1ccc(Br)s1)NCC1COc2ccccc2O1 (centres undefined)	-2	68*	95*	0	-12	5
O=C(Nc1ccccc1N1CCOCC1)c1ccccc1NS(=O)(=O)c1ccc(F)cc1	-16	2	34*	3	11	-17
COCCn1c(C)cc(C(=O)COC(=O)c2c(C)nn(Cc3ccccc3)c2C)c1C	-1	-2	0	-3	-9	-18
Clc1cccc(/C=N/Nc2ncnc3ccccc23)c1	-13	-1	5	8	85*[fluorescence artefact?]	-13
CC(=O)C1=C(C)Nc2ncnn2C1c1cccc(OCc2ccccc2)c1 (centres undefined)	51*	0	10	6	-5	-8
CCn1c2ccccc2c2nc3cc(OC)c(OC)cc3nc21	-2	24	24	4	4	5
Cc1ccc(S(=O)(=O)NC(CC(=O)n2nc(C)cc2C)c2ccccc2)cc1 (centres undefined)	-11	-5	35*	11	-3	-28
Cc1ccc(S(=O)(=O)NC(c2ccccc2)C(C)C(=O)n2nc(C)cc2C)cc1 (centres undefined)	-15	-5	9	7	-6	-39
CCc1ccc(-c2nc(CN3CCCC(C(=O)O)C3)c(C)o2)cc1 (centres undefined)	28	-11	8	-3	-4	19
O=C(Nc1ccc(Cl)c(Cl)c1)N(Cc1cccnc1)Cc1ccco1	7	96*	105*	11	-8	5
COc1cc(C(=S)N2CCCC2)ccc1O	-7	15	3	6	-2	-6
O=C(CCN1CCN(c2ccc(Cl)cc2)CC1)Nc1nccs1	62*	-2	8	3	-3	1
Cc1cc2nnc(SC3CCCCN(C(=O)c4ccc(F)cc4)C3=O)n2c2ccccc12 (centres undefined)	-2	2	23	2	4	-7
SMILES	PLK1 inh	PostGolgi yeast	PostGolgi ctrl	Rev-RRE block	EphB4 antag	PLK1 PBD inh
CC(C)CCNc1nc2c(c(=O)n(Cc3cccc(F)c3)c(=O)n2C)n1C	-6	0	41*	-2	4	15
COCCNc1cc(C)nc2c3c(C)cc(C)nc3nn12	-12	47*	0	5	-2	-6
Cc1ccc2c(CC(=O)OCc3nc(N)nc(Nc4ccccc4C)n3)coc2c1	0	6	36*	8	-3	-38
CC(C)N1CCc2c(sc(N)c2C#N)C1	x	0	6	x	x	x
O=[N+]([O-])c1nn(-c2ccc3c(c2)OCCO3)n(O)c1=NC1CCCCC1	-5	1	16	8	9	37
COC(=O)c1c(=O)n(O)c2ccc(OC)cc2[n+]1[O-]	-8	-6	8	41*	9	-13
CCCc1cc(O)c2c(C)cc(=O)oc2c1	26	x	x	3	3	0
CCOC(=O)N1CCC(n2c(SCC(=O)N3CCCC3)nc3ccccc3c2=O)CC1	-10	3	16	1	0	-12
COc1ccc(S(=O)(=O)c2ccc(OC)c(OC)c2)cc1OC	-13	-3	9	6	-6	-9
Cc1cccc2cc(CN(Cc3ccc(F)cc3)C(=O)N(C)C)c3nnnn3c12	-8	12	32*	11	5	6
Cc1cc(Cl)ccc1OCC(=O)N1CCCCC1	-10	-3	4	0	-8	-5
O=S(=O)(c1cc(-c2nc3ccccc3s2)ccc1Cl)N1CCOCC1	-7	22	5	7	2	-24
O=C(/C=C/c1ccccc1Cl)c1cccnc1	-6	-12	10	2	-1	-32
Cc1ccc(CNC(=O)Cn2c(=O)oc3ccccc32)o1	-8	1	40*	8	2	-40
COCCn1c(Cc2ccccc2)nnc1SCC(=O)Nc1cc(C)on1	2	4	43*	0	-2	6
CCCC(=O)NCCc1ccc(F)cc1	-9	-6	5	5	0	-12
CC(C)(C)NC(=O)c1ccccc1-c1nc(-c2ccccc2Cl)no1	-7	4	30*	17	8	-23
FC(F)(F)c1ccc(N2CCOCC2)c(Nc2nc3ccccc3n3cnnc23)c1	-6	7	52*	-6	2	-6
Cn1c(SCC(=O)N2CCCc3ccccc32)nnc1-c1ccco1	-19	6	4	1	2	-3
O=C(CSc1nc2cc(Cl)ccc2o1)c1cccs1	x	2	3	x	x	x
O=C(COc1ccc2ccccc2c1)Nc1ccc(Cc2ccncc2)cc1	63*	-5	1	-2	-11	7
CCn1c(SCC(=O)Nc2ccc(S(N)(=O)=O)cc2)nnc1-c1cccc(OC)c1	-5	3	10	0	-12	-20
